Measured values as given in ChEMBL document CHEMBL4130438, “6,7-Seco-ent-Kauranoids Derived from Oridonin as Potential Anticancer Agents” (J Nat Prod, 2017).
The source made the active and inactive calls. No cut-off for these calls is given here.

Assays:
MCF7 [1] = test: Induction of apoptosis in human MCF7 cells assessed as early apoptotic cells at 2 uM after 24 hrs by Annexin-V FITC/propidium iodide staining based flow cytometry (reference value: 1.60%); format: functional
Bel-7402 = test: Cytotoxicity against human Bel7402 cells assessed as decrease in cell viability after 24 hrs by LDH release assay; format: functional, cell-based
Outline: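 MCF-7 and Bel-7402 cells seeded at ~5 × 10^3 per well for 24 h, then exposed to compounds. LDH released into the medium measured with CytoTox-ONE reagent (10 min, ambient temperature) followed by stop solution. Fluorescence read at ex 560/em 590 nm.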

MCF7 [2] = test: Induction of apoptosis in human MCF7 cells after 24 hrs by Annexin-V FITC/propidium iodide staining based flow cytometry; format: functional, cell-based
MCF7 [3] = test: Induction of apoptosis in human MCF7 cells assessed as necrotic cells at 1 uM after 24 hrs by Annexin-V FITC/propidium iodide staining based flow cytometry (reference value: 0.610%); format: functional
MCF7 [4] = test: Induction of apoptosis in human MCF7 cells assessed as necrotic cells at 0.25 uM after 24 hrs by Annexin-V FITC/propidium iodide staining based flow cytometry (reference value: 0.610%); format: functional
MCF7 [5] = test: Antiproliferative activity against human MCF7 cells after 72 hrs by MTT assay; format: functional, cell-based; settings: MCF7, 72 h
Outline: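 Cells pre-incubated 24 h at 37 °C, 5% CO2 in 96-well plates, then exposed to a range of compound concentrations (DMSO ≤0.25%) for 72 h. Viable cells read by MTT colour at 570 nm. Performed in quadruplicate, repeated three times. IC50 reported as means ± SD, n = 3.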

MCF7 [6] = test: Induction of apoptosis in human MCF7 cells assessed as increase in ERK phosphorylation after 48 hrs by Western blot analysis; format: functional, cell-based
MCF7 [7] = test: Cell cycle arrest in human MCF7 cells assessed as accumulation at S phase at 0.50 uM after 48 hrs by propidium iodide staining based flow cytometry (reference value: 17.01%); format: functional
MCF7 [8] = test: Induction of apoptosis in human MCF7 cells assessed as early apoptotic cells at 1 uM after 24 hrs by Annexin-V FITC/propidium iodide staining based flow cytometry (reference value: 1.60%); format: functional
Homo sapiens = species on record: Homo sapiens; test: Antiproliferative activity against human KB/CP4 cells after 48 hrs by MTT assay; format: functional, cell-based
MCF7 [9] = test: Inhibition of colony formation in human MCF7 cells up to 600 nM incubated for 24 hrs followed by removal of media measured after 10 days by crystal violet staining based microscopy; format: functional, cell-based
Outline: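 300 MCF-7 cells per well plated and incubated overnight, then exposed for 24 h to graded concentrations in DMSO (DMSO-only control). Medium removed and cells grown 10 days. Fixed in methanol 15 min, stained with 0.1% crystal violet 15 min; colonies of >50 cells counted. At least three independent experiments.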

MCF7 [10] = test: Induction of apoptosis in human MCF7 cells assessed as increase in caspase 3 expression level after 48 hrs by Western blot analysis; format: functional, cell-based
MCF7 [11] = test: Induction of apoptosis in human MCF7 cells assessed as late apoptotic cells at 2 uM after 24 hrs by Annexin-V FITC/propidium iodide staining based flow cytometry (reference value: 0.290%); format: functional
H22 [12] = test: Antitumor activity against […] cells xenografted in ICR mouse assessed as inhibition of tumor volume at 20 mg/kg, iv qd administered for 14 consecutive days measured every 2 days relative to control; format: functional; settings: 14 days
Outline: (§1)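 Male ICR mice, five weeks old, implanted s.c. in the right flank with 1 × 10^6 H22 cells. After 7 days, randomised into groups of eight. Given i.v. once daily for 14 days, 10 or 20 mg/kg in 10% DMF/2% poloxamer/88% saline; negative controls received 0.9% saline i.v., positive control 20 mg/kg oridonin. Body weight and tumour volume (L × W²/2) recorded every 2 days. Tumours excised and weighed at sacrifice; inhibition (%) = (1 − treated/control mean tumour weight) × 100.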

H22 [13] = test: Antitumor activity against […] cells xenografted in ICR mouse assessed as decrease in tumor weight at 10 to 20 mg/kg, iv qd administered for 14 consecutive days measured every 2 days; format: functional, organism-based; outline: as §1
MCF7 [14] = test: Induction of apoptosis in human MCF7 cells assessed as early apoptotic cells at 0.50 uM after 24 hrs by Annexin-V FITC/propidium iodide staining based flow cytometry (reference value: 1.60%); format: functional
MCF7 [15] = test: Induction of apoptosis in human MCF7 cells assessed as viable cells at 0.50 uM after 24 hrs by Annexin-V FITC/propidium iodide staining based flow cytometry (reference value: 97.5%); format: functional; settings: MCF7, 24 h, read-out: Activity
MCF7 [16] = test: Cell cycle arrest in human MCF7 cells assessed as accumulation at G1 phase at 0.50 uM after 48 hrs by propidium iodide staining based flow cytometry (reference value: 70.27%); format: functional
MCF7 [17] = test: Induction of apoptosis in human MCF7 cells assessed as early apoptotic cells at 0.25 uM after 24 hrs by Annexin-V FITC/propidium iodide staining based flow cytometry (reference value: 1.60%); format: functional

What does the source list for `C=C1C(=O)[C@@]23C(=O)OC[C@]4(C=CCC(C)(C)[C@H]4C=O)[C@@H]2CC[C@@H]1[C@H]3OC(=O)c1ccc(F)cc1`?
Activity (MCF7 [1]): 14%; Activity (Bel-7402): inactive; Activity (MCF7 [2]): Dose-dependent effect; Activity (MCF7 [3]): 1.93%; Activity (MCF7 [4]): 0.649%; IC50 (MCF7 [5]): 680 nM; Activity (MCF7 [6]): Dose-dependent effect; Activity (MCF7 [7]): 15.71%; Activity (MCF7 [8]): 10.2%; Activity (Homo sapiens): Active; inhibition (MCF7 [9]): Active; Activity (MCF7 [10]): Dose-dependent effect; Activity (MCF7 [11]): 24.7%; inhibition in vivo at 20 mg/kg (H22 [12]): 52.5%; Activity (H22 [13]): Active; Activity (MCF7 [14]): 9.75%; viability at 0.5 µM (MCF7 [15]): 81.7%; Activity (MCF7 [16]): 64.82%; Activity (MCF7 [17]): 6.67%
